# From ChEMBL document CHEMBL4330094, “Potent Metabolic Sialylation Inhibitors Based on C-5-Modified Fluorinated Sialic Acids” (J Med Chem, 2019)
# Active and inactive are the calls of the source. The rule behind the calls is not given here.
# System: B16-F10
# Experiment: Effect on total cell surface glycosylation in mouse B16F10 cells assessed as inhibition of biotinylated GSL1-lectin binding at 102.4 uM after 3 days by flow cytometry
# Format: cell-based
# Details: b16-f10, 72 h
# How it was run: (§1)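 B16-F10 cells were exposed 3 days to 102.4 µM compound or DMSO. Staining used biotinylated lectins (AAL 5, PNA 5, GSL-I 1, LCA 1, PHA-L 1, PSA 1, SJA 1, WGA 1 µg/ml) in carbo-free blocking buffer with 1 mM CaCl and 1 mM MgCl for 45-60 min at 4 °C, then streptavidin-PE for 20 min at 4 °C. Flow cytometry read-out was MFI, mean ± SEM from two independent experiments.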
row,SMILES,Activity
1,C#CCOC(=O)N[C@H]1[C@H]([C@H](OC(C)=O)[C@@H](COC(C)=O)OC(C)=O)OC(OC(C)=O)(C(=O)OC)[C@H](F)[C@@H]1OC(C)=O (stereo partly specified),Non-Toxic

# System: B16-F10
# Experiment: Effect on total cell surface glycosylation in mouse B16F10 cells assessed as inhibition of biotinylated PSA-lectin binding at 102.4 uM after 3 days by flow cytometry
# Format: cell-based
# Details: b16-f10, 72 h
# How it was run: as §1
row,SMILES,Activity
1,C#CCOC(=O)N[C@H]1[C@H]([C@H](OC(C)=O)[C@@H](COC(C)=O)OC(C)=O)OC(OC(C)=O)(C(=O)OC)[C@H](F)[C@@H]1OC(C)=O (stereo partly specified),Non-Toxic

# System: B16-F10
# Experiment: Effect on total cell surface glycosylation in mouse B16F10 cells assessed as inhibition of biotinylated SJA-lectin binding at 102.4 uM after 3 days by flow cytometry
# Format: cell-based
# Details: b16-f10, 72 h
# How it was run: as §1
row,SMILES,Activity
1,C#CCOC(=O)N[C@H]1[C@H]([C@H](OC(C)=O)[C@@H](COC(C)=O)OC(C)=O)OC(OC(C)=O)(C(=O)OC)[C@H](F)[C@@H]1OC(C)=O (stereo partly specified),Non-Toxic

# System: B16-F10
# Experiment: Relative inhibitory potency, ratio of SiaFAc to compound EC50 for inhibition of sialyltransferase in mouse B16-F10 cells
# Format: cell-based
# Details: not given
row,SMILES,Ratio EC50
1,C#CCOC(=O)N[C@H]1[C@H]([C@H](OC(C)=O)[C@@H](COC(C)=O)OC(C)=O)OC(OC(C)=O)(C(=O)OC)[C@H](F)[C@@H]1OC(C)=O (stereo partly specified),37

# System: B16-F10
# Experiment: Effect on total cell surface glycosylation in mouse B16F10 cells assessed as inhibition of biotinylated PHA-L lectin binding at 102.4 uM after 3 days by flow cytometry
# Format: cell-based
# Details: b16-f10, 72 h
# How it was run: as §1
row,SMILES,Activity
1,C#CCOC(=O)N[C@H]1[C@H]([C@H](OC(C)=O)[C@@H](COC(C)=O)OC(C)=O)OC(OC(C)=O)(C(=O)OC)[C@H](F)[C@@H]1OC(C)=O (stereo partly specified),Non-Toxic

# System: not listed separately
# Experiment: Inhibition of sialyltransferase in mouse B16F10 cells assessed as decrease in lectin binding after 3 days by biotinylated MAL2 lectin and streptavidin-PE based flow cytometry
# Format: cell-based
# Details: not given
# How it was run: (§2)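 Each cell line was incubated 3 days with increasing compound concentrations or equivalent DMSO. Cells were stained with biotinylated MALII (5 µg/ml) in carbo-free blocking buffer with 1 mM CaCl/MgCl for 45-60 min at 4 °C, washed in PBS/1% BSA/0.02% azide, then stained with streptavidin-PE for 20 min at 4 °C. For flow cytometry, MFI was normalized to control as % lectin binding.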
row,EC50,SMILES
1,720 nM,C#CCOC(=O)N[C@H]1[C@H]([C@H](OC(C)=O)[C@@H](COC(C)=O)OC(C)=O)OC(OC(C)=O)(C(=O)OC)[C@H](F)[C@@H]1OC(C)=O (stereo partly specified)

# System: not listed separately
# Experiment: Inhibition of sialyltransferase in HEK293 cells assessed as decrease in lectin binding after 3 days by biotinylated MAL2 lectin and streptavidin-PE based flow cytometry
# Format: cell-based, Homo sapiens
# Details: not given
# How it was run: as §2
row,EC50,SMILES
1,1190 nM,C#CCOC(=O)N[C@H]1[C@H]([C@H](OC(C)=O)[C@@H](COC(C)=O)OC(C)=O)OC(OC(C)=O)(C(=O)OC)[C@H](F)[C@@H]1OC(C)=O (stereo partly specified)

# System: B16-F10
# Experiment: Effect on total cell surface glycosylation in mouse B16F10 cells assessed as inhibition of biotinylated WGA-lectin binding at 102.4 uM after 3 days by flow cytometry
# Format: cell-based
# Details: b16-f10, 72 h
# How it was run: as §1
row,SMILES,Activity
1,C#CCOC(=O)N[C@H]1[C@H]([C@H](OC(C)=O)[C@@H](COC(C)=O)OC(C)=O)OC(OC(C)=O)(C(=O)OC)[C@H](F)[C@@H]1OC(C)=O (stereo partly specified),Non-Toxic

# System: not listed separately
# Experiment: Inhibition of sialyltransferase in human HeLa cells assessed as decrease in lectin binding after 3 days by biotinylated MAL2 lectin and streptavidin-PE based flow cytometry
# Format: cell-based
# Details: not given
# How it was run: as §2
row,EC50,SMILES
1,1650 nM,C#CCOC(=O)N[C@H]1[C@H]([C@H](OC(C)=O)[C@@H](COC(C)=O)OC(C)=O)OC(OC(C)=O)(C(=O)OC)[C@H](F)[C@@H]1OC(C)=O (stereo partly specified)

# System: not listed separately
# Experiment: Inhibition of sialyltransferase in mouse 9464D cells assessed as decrease in lectin binding after 3 days by biotinylated MAL2 lectin and streptavidin-PE based flow cytometry
# Format: cell-based
# Details: not given
# How it was run: as §2
row,EC50,SMILES
1,10700 nM,C#CCOC(=O)N[C@H]1[C@H]([C@H](OC(C)=O)[C@@H](COC(C)=O)OC(C)=O)OC(OC(C)=O)(C(=O)OC)[C@H](F)[C@@H]1OC(C)=O (stereo partly specified)

# System: B16-F10
# Experiment: Effect on total cell surface glycosylation in mouse B16F10 cells assessed as inhibition of biotinylated AAL-lectin binding at 102.4 uM after 3 days by flow cytometry
# Format: cell-based
# Details: b16-f10, 72 h
# How it was run: as §1
row,SMILES,Activity
1,C#CCOC(=O)N[C@H]1[C@H]([C@H](OC(C)=O)[C@@H](COC(C)=O)OC(C)=O)OC(OC(C)=O)(C(=O)OC)[C@H](F)[C@@H]1OC(C)=O (stereo partly specified),Non-Toxic

# System: B16-F10
# Experiment: Effect on total cell surface glycosylation in mouse B16F10 cells assessed as inhibition of biotinylated LCA-lectin binding at 102.4 uM after 3 days by flow cytometry
# Format: cell-based
# Details: b16-f10, 72 h
# How it was run: as §1
row,SMILES,Activity
1,C#CCOC(=O)N[C@H]1[C@H]([C@H](OC(C)=O)[C@@H](COC(C)=O)OC(C)=O)OC(OC(C)=O)(C(=O)OC)[C@H](F)[C@@H]1OC(C)=O (stereo partly specified),Non-Toxic

# System: B16-F10
# Experiment: Effect on total cell surface glycosylation in mouse B16F10 cells assessed as inhibition of biotinylated PNA lectin binding at 102.4 uM after 3 days by flow cytometry
# Format: cell-based
# Details: b16-f10, 72 h
# How it was run: as §1
row,SMILES,Activity
1,C#CCOC(=O)N[C@H]1[C@H]([C@H](OC(C)=O)[C@@H](COC(C)=O)OC(C)=O)OC(OC(C)=O)(C(=O)OC)[C@H](F)[C@@H]1OC(C)=O (stereo partly specified),Non-Toxic

# System: B16-F10
# Experiment: Cytotoxicity against mouse B16F10 cells assessed as reduction in metabolic activity at <51.2 uM after 3 days by MTT assay
# Format: ADME, cell-based
# Details: b16-f10, 72 h
row,SMILES,Activity
1,C#CCOC(=O)N[C@H]1[C@H]([C@H](OC(C)=O)[C@@H](COC(C)=O)OC(C)=O)OC(OC(C)=O)(C(=O)OC)[C@H](F)[C@@H]1OC(C)=O (stereo partly specified),Non-Toxic

# System: B16-F10
# Experiment: Inhibition of sialyltransferase in mouse B16-F10 cells assessed as recovery time for sialylation at 25.6 uM pretreated for 3 days followed by washing and re-seeding and measured after 6 days by biotinylated MAL2 lectin-based flow cytometry
# Format: cell-based
# Details: not given
# How it was run: (§3)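 B16-F10 cells were pretreated 3 days with 25.6 or 51.2 µM compound or DMSO, washed, reseeded, and sampled daily for 6 days. They were stained with biotinylated MALII (5 µg/ml, 45-60 min, 4 °C) plus streptavidin-PE. Flow cytometry MFI was normalized to control as % lectin binding.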
row,SMILES,sialylation recovery time
1,C#CCOC(=O)N[C@H]1[C@H]([C@H](OC(C)=O)[C@@H](COC(C)=O)OC(C)=O)OC(OC(C)=O)(C(=O)OC)[C@H](F)[C@@H]1OC(C)=O (stereo partly specified),Active

# System: B16-F10
# Experiment: Inhibition of sialyltransferase in mouse B16-F10 cells assessed as recovery time for sialylation at 51.2 uM pretreated for 3 days followed by washing and re-seeding and measured after 6 days by biotinylated MAL2 lectin-based flow cytometry
# Format: cell-based
# Details: not given
# How it was run: as §3
row,SMILES,TIME
1,C#CCOC(=O)N[C@H]1[C@H]([C@H](OC(C)=O)[C@@H](COC(C)=O)OC(C)=O)OC(OC(C)=O)(C(=O)OC)[C@H](F)[C@@H]1OC(C)=O (stereo partly specified),120 to 144 h

# System: B16-F10
# Experiment: Cytotoxicity against mouse B16F10 cells assessed as reduction in metabolic activity at 204.8 uM after 3 days by MTT assay
# Format: ADME, cell-based
# Details: b16-f10, 72 h
row,SMILES,Activity
1,C#CCOC(=O)N[C@H]1[C@H]([C@H](OC(C)=O)[C@@H](COC(C)=O)OC(C)=O)OC(OC(C)=O)(C(=O)OC)[C@H](F)[C@@H]1OC(C)=O (stereo partly specified),Non-Toxic

# System: not listed separately
# Experiment: Inhibition of sialyltransferase in mouse EL4 cells assessed as decrease in lectin binding after 3 days by biotinylated MAL2 lectin and streptavidin-PE based flow cytometry
# Format: cell-based
# Details: not given
# How it was run: as §2
row,EC50,SMILES
1,51000 nM,C#CCOC(=O)N[C@H]1[C@H]([C@H](OC(C)=O)[C@@H](COC(C)=O)OC(C)=O)OC(OC(C)=O)(C(=O)OC)[C@H](F)[C@@H]1OC(C)=O (stereo partly specified)

# Target: N-acylneuraminate cytidylyltransferase (Mus musculus, UniProt Q99KK2)
# Sequence (Q99KK2 whole entry): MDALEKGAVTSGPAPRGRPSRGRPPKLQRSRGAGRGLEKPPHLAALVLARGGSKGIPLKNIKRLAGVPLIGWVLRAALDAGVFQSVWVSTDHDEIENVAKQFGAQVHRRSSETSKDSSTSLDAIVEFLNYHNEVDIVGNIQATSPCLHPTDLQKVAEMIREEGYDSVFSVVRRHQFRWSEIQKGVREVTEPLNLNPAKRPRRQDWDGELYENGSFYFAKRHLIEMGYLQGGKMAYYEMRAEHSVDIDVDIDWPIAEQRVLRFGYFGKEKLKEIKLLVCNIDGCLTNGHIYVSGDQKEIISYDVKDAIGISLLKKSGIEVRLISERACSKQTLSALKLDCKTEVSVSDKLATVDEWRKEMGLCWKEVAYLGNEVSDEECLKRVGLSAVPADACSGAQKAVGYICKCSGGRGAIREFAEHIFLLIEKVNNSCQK
# Experiment: Prodrug activation in mouse B16F10 cells assessed as CMAS-mediated CMP-SiaFR levels at 51.2 uM after 1 to 24 hrs using fluorinated compounds by reverse-phase ion pairing chromatography/triple quadrupole mass spectrometric analysis
# Format: cell-based
# Details: not given
# How it was run: (§4)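 B16-F10 cells were incubated 1, 2, 4, 8 or 24 h with 51.2 µM fluorinated analogue or DMSO. Cells were washed with ammonium carbonate buffer (pH 7.4) and snap-frozen in liquid nitrogen. Extraction was twice for 3 min with cold 40% acetonitrile/40% methanol/20% water, followed by centrifugation for 3 min and vacuum drying.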
row,Drug metabolism,SMILES
1,Metabolite_Detected,C#CCOC(=O)N[C@H]1[C@H]([C@H](OC(C)=O)[C@@H](COC(C)=O)OC(C)=O)OC(OC(C)=O)(C(=O)OC)[C@H](F)[C@@H]1OC(C)=O (stereo partly specified)

# System: not listed separately
# Experiment: Inhibition of sialyltransferase in human THP1 cells assessed as decrease in lectin binding after 3 days by biotinylated MAL2 lectin and streptavidin-PE based flow cytometry
# Format: cell-based
# Details: not given
# How it was run: as §2
row,EC50,SMILES
1,420 nM,C#CCOC(=O)N[C@H]1[C@H]([C@H](OC(C)=O)[C@@H](COC(C)=O)OC(C)=O)OC(OC(C)=O)(C(=O)OC)[C@H](F)[C@@H]1OC(C)=O (stereo partly specified)

# System: B16-F10
# Experiment: Inhibition of sialyltransferase in mouse B16-F10 cells assessed as reduction in CMP-Sia pool at 51.2 uM after 1 to 24 hrs using fluorinated compounds by reverse-phase ion pairing chromatography/triple quadrupole mass spectrometric analysis
# Format: cell-based
# Details: not given
# How it was run: as §4
row,SMILES,inhibition
1,C#CCOC(=O)N[C@H]1[C@H]([C@H](OC(C)=O)[C@@H](COC(C)=O)OC(C)=O)OC(OC(C)=O)(C(=O)OC)[C@H](F)[C@@H]1OC(C)=O (stereo partly specified),Active
